The target of series [1] is T1, Prostaglandin G/H synthase 1 (Ovis aries, UniProt P05979).
T1 sequence (P05979 whole entry): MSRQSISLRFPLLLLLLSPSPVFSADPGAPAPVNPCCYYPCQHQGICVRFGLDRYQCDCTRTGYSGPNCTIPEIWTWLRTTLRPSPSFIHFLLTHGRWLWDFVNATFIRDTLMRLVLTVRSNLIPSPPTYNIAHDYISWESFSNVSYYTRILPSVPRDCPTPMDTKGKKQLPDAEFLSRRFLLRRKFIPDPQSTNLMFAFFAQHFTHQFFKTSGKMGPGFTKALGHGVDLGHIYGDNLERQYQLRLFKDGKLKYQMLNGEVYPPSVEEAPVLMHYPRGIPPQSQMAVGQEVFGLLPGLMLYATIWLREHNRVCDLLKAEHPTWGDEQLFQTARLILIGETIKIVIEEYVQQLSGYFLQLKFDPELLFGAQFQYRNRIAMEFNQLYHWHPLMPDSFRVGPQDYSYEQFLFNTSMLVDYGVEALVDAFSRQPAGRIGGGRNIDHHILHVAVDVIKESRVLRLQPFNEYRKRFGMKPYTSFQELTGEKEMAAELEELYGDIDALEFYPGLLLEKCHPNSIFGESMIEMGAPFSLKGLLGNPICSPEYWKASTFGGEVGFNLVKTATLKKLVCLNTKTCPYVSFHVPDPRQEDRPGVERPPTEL
Description: Inhibition of ovine COX1 assessed as reduction in oxidized TMPD using arachidonic acid as substrate preincubated for 5 mins followed by substrate addition and measured after 2 mins by colorimetric assay.

Series [2] has as its system Rattus norvegicus. Put plainly: Antiinflammatory activity against carrageenan-induced paw oedema in albino rat assessed as hind paw thickness at 18 mg/kg, ip pretreated for 1 hr followed by carrageenan challenge and measured immediately by caliper method (reference value: 0.24 +/- 0.24 millimeter). It counts as functional. On the technique in general: Carrageenan injected into the paw causes an acute inflammation.

The nature of series [3]: Ulcerogenicity in albino rat assessed as ulcer index at 18 mg/kg, po administrated once daily for 3 successive days and measured after 6 hrs from last dose (reference value: 0). In kind it is toxicity, organism-based. Particulars: in vivo.
For series [4], the system named is Rattus norvegicus. Description: Antiinflammatory activity in albino rat assessed as inhibition of carrageenan-induced paw edema at 18 mg/kg, ip pretreated for 1 hr followed by carrageenan challenge and measured after 2 hrs by caliper method relative to control. It counts as functional. The method, boiled down:
(§1)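 Carrageenin paw edema in male albino rats (150–200 g, n = 6 per group), 18 mg/kg i.p. 1 h before 0.1 mL 10% carrageenin into the right hind paw. Caliper thickness at 1–4 h. Percent edema inhibition derived from thickness change relative to the untreated control group.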

Series [5] in a line: Ulcerogenicity in albino rat assessed as incidence of gastric ulceration at 18 mg/kg, po administrated once daily for 3 successive days and measured after 6 hrs from last dose relative to control. In kind it is toxicity, organism-based. The following applies: in vivo.
Series [6] relates to Rattus norvegicus. Description: Antiinflammatory activity in albino rat assessed as inhibition of carrageenan-induced paw edema at 18 mg/kg, ip pretreated for 1 hr followed by carrageenan challenge and measured after 3 hrs by caliper method relative to control. It counts as functional. The method, boiled down: as §1
Series [7] has as its system Rattus norvegicus. Put plainly: Antiinflammatory activity in albino rat assessed as inhibition of carrageenan-induced paw edema at 18 mg/kg, ip pretreated for 1 hr followed by carrageenan challenge and measured after 4 hrs by caliper method relative to control. It counts as functional. In a few lines: as §1
Series [8] is described as follows: Ulcerogenicity in albino rat assessed as average severity score at 18 mg/kg, po administrated once daily for 3 successive days and measured after 6 hrs from last dose (reference value: 0). It counts as toxicity, organism-based. Particulars: in vivo.
Series [9] deals with Rattus norvegicus. Description: Antiinflammatory activity against carrageenan-induced paw oedema in albino rat assessed as hind paw thickness at 18 mg/kg, ip pretreated for 1 hr followed by carrageenan challenge and measured after 2 hrs by caliper method (reference value: 0.84 +/- 0.02 millimeter). In kind it is functional. The method, boiled down:
(§2)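 Male albino rats, 150–200 g, six per group, housed at 27 °C on a 12/12 light-dark cycle. Given 18 mg/kg i.p.; control group left untreated. Right hind paw injected 1 h later with 0.1 mL 10% carrageenin. Paw thickness measured by skin caliper at 1, 2, 3 and 4 h after injection. Reported as mean ± S.D., n = 6; significance p < 0.05.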

For series [10], the system named is Rattus norvegicus. Put plainly: Antiinflammatory activity against carrageenan-induced paw oedema in albino rat assessed as hind paw thickness at 18 mg/kg, ip pretreated for 1 hr followed by carrageenan challenge and measured after 3 hrs by caliper method (reference value: 0.94 +/- 0.02 millimeter). It counts as functional. The method, boiled down: as §2
In series [11] the test system is Rattus norvegicus. Description: Antiinflammatory activity against carrageenan-induced paw oedema in albino rat assessed as hind paw thickness at 18 mg/kg, ip pretreated for 1 hr followed by carrageenan challenge and measured after 4 hrs by caliper method (reference value: 1.24 +/- 0.02 millimeter). It counts as functional. In a few lines: as §2
For series [12], the system named is Rattus norvegicus. Put plainly: Antiinflammatory activity against carrageenan-induced paw oedema in albino rat assessed as hind paw thickness at 18 mg/kg, ip pretreated for 1 hr followed by carrageenan challenge and measured after 1 hr by caliper method (reference value: 0.73 +/- 0.03 millimeter). In kind it is functional. The method, boiled down:
as §2

Series [13] relates to Rattus norvegicus. Put plainly: Antiinflammatory activity in albino rat assessed as inhibition of carrageenan-induced paw edema at 18 mg/kg, ip pretreated for 1 hr followed by carrageenan challenge and measured after 1 hr by caliper method relative to control. In kind it is functional. The method, boiled down:
as §1

From ChEMBL document CHEMBL4346689, “Novel benzenesulfonamide and 1,2-benzisothiazol-3(2H)-one-1,1-dioxide derivatives as potential selective COX-2 inhibitors” (Eur J Med Chem, 2019) come the findings set out here.

For orientation: IC50 means the point on the concentration scale where inhibition reaches its midpoint. Consider `O=S(=O)(NCc1ccccc1)c1ccccc1-c1nnc(SCc2ccccc2)o1`, for which the IC50 in series [1] was 3.68 µM.

Turning to `O=S(=O)(NCc1ccccc1)c1ccccc1-c1nnc(S)n1/N=C/c1ccccc1`, the IC50 in [1] stood at 6.45 µM.

As for `O=S(=O)(NCc1ccccc1)c1ccccc1-c1nnc(S)o1`, the IC50 in [1] is 4.52 µM.

For the compound `O=S(=O)(NCc1ccccc1)c1ccccc1-c1nnc(S)n1/N=C/c1ccc(Br)cc1`, the IC50 in [1] amounted to 4.21 µM.

For orientation: inhibition in vivo means the share of the control response that was lost under treatment. In the case of `Cc1ccc(-c2cc(C(F)(F)F)nn2-c2ccc(S(N)(=O)=O)cc2)cc1` [CELECOXIB], the Activity was found to be 0.24 mm in [2]; 0% in series [5]; 0 in [8]; 0.44 mm in [9]; 0.44 mm in series [10]; 0.46 mm in [11]. Besides, the Activity in [12] came out at 0.41 mm. Further, the UI in series [3] turned out to be 3. Also, the inhibition in vivo at 18 mg/kg in [4] is 47.6%; in series [6] it was 53.2%; in series [7], 62.9%; in [13], 43.8%.

Take `COc1ccc2c(c1)c(CC(=O)O)c(C)n2C(=O)c1ccc(Cl)cc1` [INDOMETHACIN]: the UI in [3] was determined as 480. Moreover, the values for the Activity in [5] and in series [8] were 100% and 4.8, respectively.

As to `COc1ccc(/C=N/n2c(S)nnc2-c2ccccc2S(=O)(=O)NCc2ccccc2)cc1`, the IC50 in series [1] stood at 3.25 µM.

As for `Cc1cc(-c2ccccc2)n(C(=O)C(C(=O)n2nc(C)cc2-c2ccccc2)N2C(=O)c3ccccc3S2(=O)=O)n1`, the Activity in series [2] is 0.24 mm; in series [5] it was 20%; in series [8], 0.2; in series [9], 0.41 mm; in [10] it was 0.41 mm; in series [11] it was 0.48 mm. Further, in series [12], the Activity is 0.36 mm. Besides, in series [3], the UI came to 4. Moreover, the inhibition in vivo at 18 mg/kg in series [4] was 51.2%; in series [6], 56.4%; in series [7], 61.3%; in [13], 50.7%. For the same compound, the IC50 in series [1] was found to be 11.8 µM.

On to `CC(C)NS(=O)(=O)c1ccccc1C(=O)N1N=C(c2ccccc2)CC1=O`, for which the Activity in [2] was 0.24 mm; in series [5], 20%; in series [8] it was 0.2; in series [9] it was 0.5 mm; in series [10], 0.52 mm; in series [11] it was 0.54 mm. The Activity in [12] amounted to 0.42 mm. The UI in [3] is reported as 4. Besides, the inhibition in vivo at 18 mg/kg in [4] came out at 43.5%; in [6], 44.7%; in [7], 56.5%; in series [13], 42.5%. The IC50 in series [1] came to 12.2 µM.

As for `O=C(N/N=C/c1ccc(Cl)cc1)C(C(=O)N/N=C/c1ccc(Cl)cc1)N1C(=O)c2ccccc2S1(=O)=O`, the IC50 in series [1] was 7.65 µM.

As for `O=C(N/N=C/c1ccccc1)C(C(=O)N/N=C/c1ccccc1)N1C(=O)c2ccccc2S1(=O)=O`, the IC50 in series [1] came to 1.98 µM.

In the case of `CCSc1nnc(-c2ccccc2S(=O)(=O)NCc2ccccc2)o1`, the IC50 in series [1] came out at 8.21 µM.

Consider `O=S(=O)(NCc1ccccc1)c1ccccc1-c1nnc(S)n1/N=C/c1ccc(Cl)cc1`, for which, in series [1], the IC50 was 5.71 µM.

Turning to `Nn1c(S)nnc1-c1ccccc1S(=O)(=O)NCc1ccccc1`, the Activity in series [2] came out at 0.24 mm; in series [5] it was 100%; in [8], 3.6; in series [9], 0.48 mm; in [10], 0.56 mm; in [11], 0.63 mm. In addition, the Activity in [12] stood at 0.44 mm. The UI in [3] is listed as 360. Moreover, the inhibition in vivo at 18 mg/kg in [4] came to 42.9%; in [6], 45.4%; in [7], 49.2%; in series [13] it was 39.7%. Also, in series [1], the IC50 was determined as 2.98 µM.

Take `O=C(N/N=C/c1ccc(F)cc1)C(C(=O)N/N=C/c1ccc(F)cc1)N1C(=O)c2ccccc2S1(=O)=O`: the Activity is 0.24 mm in [2]; 100% in series [5]; 1.2 in series [8]; 0.4 mm in [9]; 0.43 mm in series [10]; 0.55 mm in series [11]. The Activity in series [12] was 0.36 mm. Besides, the UI in [3] worked out at 120. The inhibition in vivo at 18 mg/kg in series [4] amounted to 52.4%; in series [6], 54.2%; in series [7], 54.3%; in [13], 50.7%. The IC50 in series [1] turned out to be 2.78 µM.

Take `Cc1cc(-c2ccccc2)n(C(=O)c2ccccc2S(=O)(=O)NC(C)C)n1`: the Activity in series [2] was determined as 0.24 mm; in [5], 20%; in series [8] it was 0.2; in series [9] it was 0.36 mm; in series [10] it was 0.38 mm; in series [11] it was 0.43 mm. For the same compound, the Activity in series [12] came to 0.32 mm. Further, the UI in [3] came to 4. Further, the inhibition in vivo at 18 mg/kg in series [4] was found to be 57.1%; in series [6], 59.6%; in series [7], 65.3%; in series [13], 56.2%. Besides, the IC50 in series [1] came to 9.24 µM.
